In ChEMBL document CHEMBL4513216, “Probing the Open Global Health Chemical Diversity Library for Multistage-Active Starting Points for Next-Generation Antimalarials” (ACS Infect Dis, 2020):

Experiment: Toxicity liver stage against HepG2, at 10uM
Type: cell-based
Parameters: test concentration 10 uM, cell line HepG2-A16-CD81EGFP
Details: human, HepG2-A16-CD81EGFP cells; read-out: INHIBITION
In short: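 Uninfected HepG2-A16-CD81EGFP cells, 3 × 10^3 per well, 1536-well, plated on prespotted compound at 10 μM final, parasite-free screening media added to match infected plates; puromycin 10 μM positive, DMSO 0.5% negative; run in parallel with 48 h PbLuc assay at 37 °C, 5% CO2; viability by CellTiter-Glo luminescence, normalized to controls.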

SMILES | cytotoxicity at 10 µM [%]
Cc1ccc(C)c(CSc2nnc([C@@H](N)C(C)C)o2)c1 | 5.95
CCS(=O)(=O)N1CCc2ccc(NC(=O)Nc3ccccc3C)cc21 | 13.1
CC(C)NC(=O)CCC(=O)N1CCC(c2noc3cc(F)ccc23)CC1 | 2.13
Cc1cc(-c2nn3c(C4CCC4)nnc3s2)on1 | -5.65
O=C(Nc1cccnc1)C1CN(C(=O)c2ccc3c(c2)OCO3)C1 | -11.7
COc1ncc(NS(=O)(=O)c2cccc(C)c2)c(OC)n1 | 10.4
CC(=O)N1CCc2nc(N3CCCC3)nc(C)c2C1 | -0.567
CCOCc1cnc2n1CCN(C(=O)Cc1cccs1)C2C (centres undefined) | 8.04
CNC(=O)N1CCN(C(=O)C(C)C)CC2(CC(=O)N(C)C2)C1 (centres undefined) | 7.43
Cc1ncsc1CN1C[C@H]2OCC[C@H]2[C@H](C(=O)NCC2CC2)C1 | 5.6
COCC1c2c(cnn2C)CCN1Cc1ccc(C)o1 (centres undefined) | -5.73
CC(C)CC(=O)N1CCN(C(=O)NC(C)C)CC2(CC(=O)N(C)C2)C1 (centres undefined) | 3.25
Cc1nccn1-c1nccnc1C1CCCN(C)C1 (centres undefined) | 2.2
O=S(=O)(NC1CCOC1)c1ccc(C(F)(F)F)nc1 (centres undefined) | 8.16
O=C(CCCc1nc2ccccc2[nH]1)N1CCCC1c1ccncc1 (centres undefined) | 3.79
CCc1noc(CNc2cccc(C(=O)N3CCSCC3)c2)n1 | -5.73
COc1cccc(C2(C(=O)NC3CCc4nccn4C3)CCCC2)c1 (centres undefined) | 2.74
CC(C)(C)OC(=O)N1CCC(NC2CCS(=O)(=O)C2)CC1 (centres undefined) | -6.72
O=C(c1cccc(F)c1F)N1CCn2c(nnc2C(F)(F)F)C1 | -8.22
COCCc1nc(-c2cnn3c(C)cc(C)nc23)no1 | 2.49
CC(C)(O)CN1CCN(C(=O)c2cccn2Cc2cccnc2)CC1 | -0.787
CC(=O)Nc1ccc(CNc2cccc(CS(C)(=O)=O)c2)cc1 | -6.91
CCCC(NC(=O)c1cc(C)ccc1O)c1nnn[nH]1 (centres undefined) | -3.26
CCc1nc(NS(=O)(=O)c2cc(C)c(F)cc2Cl)no1 | 15.8
Cc1cnn(CCNCc2ccc(OCc3ccccn3)cc2)c1 | 0.686
CC(=O)N1CCCN(Cc2nnc(C(C)(C)C)o2)CC1 | -4.13
O=C(NCCCn1cccn1)C1(c2cccc(Cl)c2)CC1 | 17.9

SMILES | cytotoxicity at 10 µM [%]
CC1(NC(=O)Cc2csc(-c3ccccc3Cl)n2)CCS(=O)(=O)C1 (centres undefined) | -9.81
COc1ccc(C2CCCN2Cc2cnn(C)c2)cc1 (centres undefined) | 7.53
CCN(CC1CCCO1)C(=O)NCCNC(=O)c1ccccc1F (centres undefined) | 5.63
COCCn1c2c(ccc1=O)CCN(C(=O)CC1CC1)CC2 | 2.24
O=C(CC1CCCC1)N1C[C@@H]2CN(Cc3ccoc3)CCO[C@@H]2C1 | -79.3
O=C(c1ccnnc1)N1C[C@H]2CN(Cc3cccc(F)c3)C(=O)[C@H]2C1 | -77.3
Cc1noc(C)c1CN1CC[C@H]2C[C@H](c3ccncn3)O[C@@H]2C1 | -69.5
Cc1c(NC(=O)c2cnc[nH]2)cccc1C(=O)NC(C)(C)C | -6.46
CN(C)c1nc2c(c(N3CCCC3)n1)CCN(C(=O)c1ccc[nH]1)CC2 | 7.81
Cc1nn(C)c(C)c1-c1cc(-c2cnn(C)c2C2CC2)c(C#N)c(N)n1 | 18
Cc1ccc(-c2cc(C(=O)N(C)Cc3noc4c3CCCC4)[nH]n2)o1 | -11
O=C(CCCN1CCCCC1)N[C@H](C(=O)O)c1cccc(F)c1F | -13.2
CNc1ccc(CC2CCCN(C(=O)c3cnc(C)nc3)C2)nn1 (centres undefined) | -1.2
CN(C)C(=O)C1CCN(Cn2nc(-c3ccc(F)cc3)oc2=O)CC1 | -2.06
O=C(Cc1ccccc1)NCCNCc1cccc(O)c1 | -0.206
Cn1c(C2CC2)nc2c1CCN(Cc1nc(Cc3ccccc3)no1)C2 | -6.37
Cc1cnn(CC(C)NCc2nc(-c3cccs3)no2)c1 (centres undefined) | -7.64
COc1cc(C(=O)NS(=O)(=O)c2cccc(C#N)c2)cc(OC)c1Br | -9.67
CCOC(=O)CN(C)C1CCc2ccccc21 (centres undefined) | 0.367
Cc1cc(NC(=O)CCN2CCCCC2Cn2cccn2)no1 (centres undefined) | 2.14
Cc1nc(C2CCCN2C(=O)CCOCc2ccccc2)no1 (centres undefined) | -2.4
Cc1nn(C)c(Cl)c1C1CCCN1C(=O)c1cnn(C)c1C1CC1 (centres undefined) | 1.99
CN(C)c1ncccc1CNS(=O)(=O)c1ccccc1F | -4.81
Cc1csc(C2CCCCN2C(=O)CN(C)C2CC2)n1 (centres undefined) | -1.9
CCn1ccnc1CN1CCCN(C(=O)Cc2ccc(C)nc2)CC1 | -1.92
CC(C)c1nc(CN2CCN(CC3CCCO3)CC2)cs1 (centres undefined) | -1.52
COCCN1C(=O)CCC12CCC(NCc1cccnc1OC)CC2 (centres undefined) | 8.64

SMILES | cytotoxicity at 10 µM [%]
COC[C@H]1CNC(=O)[C@@H]2CCN(Cc3ccc(F)cc3)CC[C@H]12 | 14.2
CC(=O)NCC(=O)N1CCC2(CC1)NC(=O)CC2c1cccnc1 (centres undefined) | -72.5
CN1CC[C@H]2[C@H](C[C@@H](CN3CCCC3)N2c2nccs2)C1 | 3.59
CNC(=O)[C@@H]1C[C@H]2CN(Cc3ccc(C)s3)C[C@H]2N1C(C)=O | 2.76
CS(=O)(=O)NCc1nnc2n1CCN(Cc1cccs1)CC2 | -71.7
O=C(c1c[nH]cn1)N1CCC(F)(F)C2(CCN(c3ccccn3)C2)C1 (centres undefined) | 11
CCS(=O)(=O)N1CCC2(CCN(Cc3cccc(OC)c3)CC2)CC1 | 2.5
Cc1cccc(N2CC3(CCN(S(=O)(=O)C4CC4)C3)C2)n1 | 3.86
O=C(c1cscn1)N1CCC2(CN(Cc3ccoc3)C2)C1 | 7.2
COCCC1COC2(CCN(C(=O)c3cccnc3)CC2)C1 (centres undefined) | -72.4
Cc1nc(CN2CCC3(CC2)CC(c2cccnc2)C(=O)N3C)cs1 (centres undefined) | 9.95
O=C(NCc1cncc2c1CCN(C1CCOCC1)C2)c1ccno1 | -2.67
O=C([C@H]1C[C@H]2OCC[C@H]2N(Cc2ccco2)C1)N1CCCO1 | 8.73
CCc1cnc(N2CCC3(CC(=O)N(Cc4csc(C)n4)C3)C2)nc1 (centres undefined) | -2.71
CCCS(=O)(=O)N1CCOC2(CCCN(Cc3ccccn3)C2)C1 (centres undefined) | -0.58
COCCN1CCOCC12CCN(Cc1ccn(C)n1)CC2 | -3.39
CN1[C@H](Cn2cncn2)C[C@@H]2CN(C3CCOCC3)CC[C@@H]21 | 4.56
O=C(O)c1cc2c(nc1-c1ccoc1)CCN(Cc1ccco1)CC2 | -78.9
Cc1cccc(CN2C(=O)C[C@H]3[C@@H]2CCN3Cc2cccs2)n1 | -79.6
O=C([C@@H]1CCO[C@@H]2CCN(CC3CCOCC3)C[C@H]21)N1CCCO1 | 7.37
COc1cc(N2C[C@@H]3COC[C@]3(COCc3ccncc3)C2)ncn1 | -72.4
Cc1cc(CN2C[C@@H]3COC[C@@H](C(=O)N4CCCCO4)[C@@H]3C2)no1 | -80.6
CNC(=O)[C@@H](c1ccccc1)N1CCC[C@H]1C(=O)NCc1ccccn1 | 5.62
COCCN1CCC2(CC1)CN(C(=O)C1CC1)c1ccc(F)cc12 | -0.213
CCOCC(=O)N1Cc2nccn2CC(CN2CCCC2)C1 (centres undefined) | -76.3
